The target in data set [1] is T1, Diacylglycerol O-acyltransferase 1 (Mus musculus, UniProt Q9Z2A7).
T1 sequence (Q9Z2A7 whole entry): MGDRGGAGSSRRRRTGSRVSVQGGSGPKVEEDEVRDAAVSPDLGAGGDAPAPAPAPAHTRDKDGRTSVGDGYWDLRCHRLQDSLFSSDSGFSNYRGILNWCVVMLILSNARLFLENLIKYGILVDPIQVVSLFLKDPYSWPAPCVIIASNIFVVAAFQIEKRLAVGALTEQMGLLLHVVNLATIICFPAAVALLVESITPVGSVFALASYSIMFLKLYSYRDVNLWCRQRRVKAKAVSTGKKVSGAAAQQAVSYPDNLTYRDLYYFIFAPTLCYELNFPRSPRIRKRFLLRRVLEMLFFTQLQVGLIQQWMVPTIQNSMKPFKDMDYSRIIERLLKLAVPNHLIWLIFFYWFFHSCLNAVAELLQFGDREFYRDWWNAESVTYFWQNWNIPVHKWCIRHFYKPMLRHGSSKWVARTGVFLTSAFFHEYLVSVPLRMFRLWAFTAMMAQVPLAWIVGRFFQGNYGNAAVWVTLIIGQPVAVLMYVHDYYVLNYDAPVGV
As to the kind of experiment: Inhibition of mouse DGAT1.

Data set [2] addresses T2, Diacylglycerol O-acyltransferase 1 (Homo sapiens, UniProt O75907).
T2 sequence (O75907 whole entry): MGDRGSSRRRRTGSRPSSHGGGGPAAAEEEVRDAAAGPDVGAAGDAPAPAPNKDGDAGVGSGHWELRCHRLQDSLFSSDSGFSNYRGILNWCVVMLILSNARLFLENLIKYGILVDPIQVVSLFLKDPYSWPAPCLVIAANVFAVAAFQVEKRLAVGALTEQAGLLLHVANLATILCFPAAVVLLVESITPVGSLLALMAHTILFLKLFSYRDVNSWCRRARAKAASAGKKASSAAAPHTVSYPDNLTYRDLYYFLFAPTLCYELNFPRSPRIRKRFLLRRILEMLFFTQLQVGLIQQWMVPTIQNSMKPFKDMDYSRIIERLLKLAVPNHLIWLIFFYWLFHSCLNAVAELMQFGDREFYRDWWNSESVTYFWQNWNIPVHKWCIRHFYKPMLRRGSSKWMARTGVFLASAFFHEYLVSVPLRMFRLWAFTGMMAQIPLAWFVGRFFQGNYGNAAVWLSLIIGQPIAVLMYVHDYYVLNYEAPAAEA
As to the kind of experiment: Inhibition of human DGAT1.

Data set [3] relates to Rhesus monkey. In words: AUC in rhesus monkey assessed as trans-4-(5-(5-fluoro-1H-benzo[d]imidazol-2-yl)-2,3'-bipyridin-6'-yloxy)cyclohexanecarboxylic acid at 2 mg/kg, po. It is filed as ADME, organism-based, Macaca mulatta, Plasma. More on the design: dose 2 mg/kg, route oral. The following applies: in vivo. The essentials:
(§1)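 Rhesus monkeys; iv 1 mg/kg as a solution in EtOH/PEG400/water (10:50:40), and oral 2 mg/kg as a solution in 0.5% methylcellulose. Plasma measured for the parent and the epimer metabolite.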

A short description of data set [4]: AUC in rhesus monkey at 2 mg/kg, po. It is filed as ADME, organism-based, Macaca mulatta. More on the design: dose 2 mg/kg, route oral. The settings on record: plasma. The essentials: as §1
Data set [5] in a line: Cmax in rhesus monkey at 2 mg/kg, po. It is filed as ADME, organism-based, Macaca mulatta. Set-up: dose 2 mg/kg, route oral. The settings on record: in vivo. The essentials: as §1
Data set [6] can be described thus: Tmax in rhesus monkey at 2 mg/kg, po. The data set is classed as ADME, organism-based, Macaca mulatta. Set-up: dose 2 mg/kg, route oral. The settings on record: in vivo. The essentials:
as §1

The nature of data set [7]: Half life in rhesus monkey at 1 mg/kg, iv. The settings on record: in vivo. It is filed as ADME, organism-based, Macaca mulatta. More on the design: dose 1 mg/kg, route intravenous. The essentials:
as §1

Data set [8] is described as follows: Volume of distribution at steady state in rhesus monkey at 1 mg/kg, iv. Set-up: dose 1 mg/kg, route intravenous. The data set is classed as ADME, organism-based, Macaca mulatta. The following applies: in vivo, read-out: Vdss. The essentials: as §1
The nature of data set [9]: Clearance in rhesus monkey at 1 mg/kg, iv. Set-up: dose 1 mg/kg, route intravenous. It is filed as ADME, organism-based, Macaca mulatta. The settings on record: in vivo. The essentials:
as §1

Data set [10] is described as follows: Bioavailability in rhesus monkey at 1 mg/kg, iv. It is filed as ADME, organism-based, Macaca mulatta. The following applies: in vivo. The essentials: as §1
Data set [11] relates to Canis familiaris. In words: AUC in beagle dog assessed as trans-4-(5-(5-fluoro-1H-benzo[d]imidazol-2-yl)-2,3'-bipyridin-6'-yloxy)cyclohexanecarboxylic acid at 2 mg/kg, po. The data set is classed as ADME, organism-based, Canis lupus familiaris, Plasma. Set-up: dose 2 mg/kg, route oral. The settings on record: in vivo. The essentials: (§2)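 Beagles; iv 0.55 mg/kg as a solution in EtOH/PEG400/water (10:50:40), and oral 2 mg/kg as a solution in 0.5% methylcellulose. Plasma measured for the parent and the epimer metabolite.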

Data set [12] is described as follows: AUC in beagle dog at 2 mg/kg, po. It is filed as ADME, organism-based, Canis lupus familiaris. More on the design: dose 2 mg/kg, route oral. The following applies: plasma. The essentials:
as §2

Data set [13] is described as follows: Tmax in beagle dog at 2 mg/kg, po. Set-up: dose 2 mg/kg, route oral. It is filed as ADME, organism-based, Canis lupus familiaris. The following applies: in vivo. The essentials:
as §2

Data set [14] is described as follows: Cmax in beagle dog at 2 mg/kg, po. The data set is classed as ADME, organism-based, Canis lupus familiaris. More on the design: dose 2 mg/kg, route oral. The following applies: in vivo. The essentials: as §2
The nature of data set [15]: Half life in beagle dog at 0.55 mg/kg, iv. It is filed as ADME, organism-based, Canis lupus familiaris. More on the design: dose 0.55 mg/kg, route intravenous. The settings on record: in vivo. The essentials:
as §2

A short description of data set [16]: Volume of distribution at steady state in beagle dog at 0.55 mg/kg, iv. Set-up: dose 0.55 mg/kg, route intravenous. The settings on record: in vivo, read-out: Vdss. The data set is classed as ADME, organism-based, Canis lupus familiaris. The essentials:
as §2

The nature of data set [17]: Clearance in beagle dog at 0.55 mg/kg, iv. The data set is classed as ADME, organism-based, Canis lupus familiaris. More on the design: dose 0.55 mg/kg, route intravenous. The settings on record: in vivo. The essentials: as §2
The nature of data set [18]: Bioavailability in beagle dog at 0.55 mg/kg, iv. The data set is classed as ADME, organism-based, Canis lupus familiaris. The settings on record: in vivo. The essentials: as §2
Data set [19] relates to Rattus norvegicus. In words: AUC in Sprague-Dawley rat assessed as trans-4-(5-(5-fluoro-1H-benzo[d]imidazol-2-yl)-2,3'-bipyridin-6'-yloxy)cyclohexanecarboxylic acid at 10 mg/kg, po. The following applies: in vivo. The data set is classed as ADME, organism-based, Plasma. More on the design: dose 10 mg/kg, route oral. The essentials:
(§3)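 Sprague–Dawley rats; oral 10 mg/kg given as a solid dispersion formulation, with the iv arm at 1 mg/kg in EtOH/PEG400/water (10:50:40). Plasma exposure measured for the parent and for the epimer metabolite.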

Data set [20] in a line: AUC in Sprague-Dawley rat at 10 mg/kg, po. It is filed as ADME, organism-based. More on the design: dose 10 mg/kg, route oral. The following applies: plasma. The essentials:
as §3

Data set [21] is described as follows: Tmax in Sprague-Dawley rat at 10 mg/kg, po. The data set is classed as ADME, organism-based. More on the design: dose 10 mg/kg, route oral. The settings on record: in vivo. The essentials: as §3
Data set [22] is described as follows: Half life in Sprague-Dawley rat at 1 mg/kg, iv. The data set is classed as ADME, organism-based. Set-up: dose 1 mg/kg, route intravenous. The settings on record: in vivo. The essentials: (§4)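 Sprague–Dawley rats; intravenous dose of 1 mg/kg given as a solution in EtOH/PEG400/water (10:50:40).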
Data set [23] can be described thus: Cmax in Sprague-Dawley rat at 10 mg/kg, po. Set-up: dose 10 mg/kg, route oral. It is filed as ADME, organism-based. The settings on record: in vivo. The essentials: as §3
Data set [24] in a line: Volume of distribution at steady state in Sprague-Dawley rat at 1 mg/kg, iv. It is filed as ADME, organism-based. The settings on record: in vivo, read-out: Vdss. More on the design: dose 1 mg/kg, route intravenous. The essentials:
as §4

Data set [25] can be described thus: Clearance in Sprague-Dawley rat at 1 mg/kg, iv. It is filed as ADME, organism-based. Set-up: dose 1 mg/kg, route intravenous. The settings on record: in vivo. The essentials:
as §4

Data set [26] in a line: Bioavailability in Sprague-Dawley rat at 1 mg/kg, iv. It is filed as ADME, organism-based. The following applies: in vivo. The essentials:
as §4

Data set [27] can be described thus: Lipophilicity, log D of the compound by HPLC analysis. It is filed as physicochemical.

Molecules are shown by their SMILES.

Consider `O=C(O)[C@H]1CC[C@H](Oc2ccc(-c3ccc(-c4nc5cc(F)c(F)cc5[nH]4)cn3)cn2)CC1`, for which the IC50 (in general, the concentration needed to halve the response being measured) in data set [1] was 4.3 nM; in data set [2] it was 1.3 nM.
On to `COc1ccc2[nH]c(-c3ccc(-c4ccc(O[C@H]5CC[C@H](C(=O)O)CC5)nc4)nc3)nc2n1`, for which inhibition in [2] was half-maximal at 14 nM (IC50).
Take `O=C(O)[C@H]1CC[C@@H](Oc2ccc(-c3ccc(-c4nc5ccc(OC(F)(F)F)cc5[nH]4)cn3)cn2)CC1`: the IC50 in data set [1] amounted to 4.6 nM; in data set [2] it was 3.9 nM.
Take `O=C(O)[C@H]1CC[C@@H](Oc2ccc(-c3ccc(-c4nc5ccc(F)cc5[nH]4)cn3)cn2)CC1`: the AUC (as a rule, the area under the concentration-time curve, a measure of exposure) was found to be 0.56 µM·h in data set [3]; 0.2 µM·h in data set [4]; 0.06 µM·h in data set [11]; 0.05 µM·h in data set [12]; 2.47 µM·h in data set [19]; 0.25 µM·h in data set [20]. The Cmax (as a rule, the peak of the concentration-time curve) in data set [5] was 10 nM; in data set [14] it was 60 nM; in data set [23], 60 nM. The Tmax (as a rule, the time from dosing to the highest level) in data set [6] amounted to 8 h; in data set [13] it was 0.25 h; in data set [21], 2 h. Further, the results for the half-life in data set [7], in data set [15] and in [22] were 2 h, 0.82 h and 1.69 h, respectively. The Vd in data set [8] amounted to 0.37 L/kg; in data set [16], 0.63 L/kg; in [24] it was 2.18 L/kg. The clearance (in general, the volume of plasma or blood freed of the substance per unit of time) in data set [9] came to 12.4 mL/min/kg; in data set [17], 32.3 mL/min/kg; in data set [25], 31.8 mL/min/kg. For the same compound, the values for the bioavailability in data set [10], in [18] and in data set [26] were 3%, 2% and 2%, respectively. In addition, the IC50 in [1] worked out at 3.4 nM; in data set [2] it was 2 nM. The logD (in general, the decadic logarithm of the distribution of all forms, ionised or not, between an organic phase and buffer at a given pH) in data set [27] was 1.02.

The values above are taken from ChEMBL document CHEMBL2407079, “Potent DGAT1 Inhibitors in the Benzimidazole Class with a Pyridyl-oxy-cyclohexanecarboxylic Acid Moiety” (ACS Med Chem Lett, 2013).
